We go through 27 compounds from ChEMBL document CHEMBL3867485, “Design, Conformation, and Crystallography of 2-Naphthyl Phenyl Ethers as Potent Anti-HIV Agents” (ACS Med Chem Lett, 2016).

≈ marks a conversion by molar mass, not a printed value.

As a reminder, the EC50 is the concentration needed to bring the measured effect to its halfway point. Broadly, the CC50 is the concentration at which the toxic effect on the cells reaches its halfway point. What is called solubility (thermodynamic) is solubility found after equilibrating the solid with the medium.

A short description of data set [1]: Inhibition of wild-type HIV1 3B reverse transcriptase infected in human MT2 cells assessed as protection against viral infection by MTT assay. In kind it is cell-based. The note with it: Human immunodeficiency virus 1, 3B. Put shortly:
(§1)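 Human MT-2 T cells, run in triplicate. For antiviral activity, cells were infected with the HIV-1 IIIB strain, and EC50 was taken as the dose giving 50% protection of infected cells. For cytotoxicity, CC50 was the concentration that inhibited MT-2 cell growth by 50%.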
(Tetrazolium dyes change colour on reduction, which living cells bring about.)

The nature of data set [2]: Cytotoxicity against human MT2 cells assessed as reduction in cell growth by MTT assay. In kind it is toxicity, cell-based. Put shortly:
as §1

A short description of data set [3]: Aqueous solubility of the compound at pH 6.5 by shake-flask method. In kind it is physicochemical.

As for `N#Cc1cc2c(Oc3ccc(F)cc3OCCn3ccc(=O)[nH]c3=O)cc(F)cn2c1`, the EC50 in data set [1] amounted to 0.4 nM.
`Cc1cc2ccc(C#N)cc2c(C)c1Oc1ccccc1OCCn1ccc(=O)[nH]c1=O`: the EC50 in data set [1] came to 160 nM. In addition, in data set [2], the CC50 is 5000 nM.
In the case of `N#Cc1ccc2c(Cl)cc(Oc3ccc(F)cc3OCCn3ccc(=O)[nH]c3=O)cc2c1`, the EC50 in data set [1] turned out to be 24 nM. The half-maximal cytotoxic concentration (CC50) in data set [2] is greater than 100000 nM.
Take `N#Cc1ccc2c(Cl)cc(Oc3ccccc3OCCn3ccc(=O)[nH]c3=O)cc2c1`: the EC50 in data set [1] turned out to be 14 nM. Further, the CC50 in data set [2] worked out at 12000 nM.
As to `Cc1c(Oc2ccccc2OCCn2ccc(=O)[nH]c2=O)cc(C(C)C)c2ccc(C#N)cc12`, the EC50 in data set [1] is 16 nM. In addition, in data set [2], the CC50 was 9000 nM.
The matching figures for `Cc1c(Oc2ccc(F)cc2OCCn2ccc(=O)[nH]c2=O)cc(F)c2ccc(C#N)cc12`: 3 nM and greater than 100000 nM.
Turning to `Cc1c(Oc2ccc(F)cc2OCCn2ccc(=O)[nH]c2=O)cc(Cl)c2ccc(C#N)cc12`, in data set [1], the EC50 came to 3.6 nM. For the same compound, in data set [2], the CC50 turned out to be 82000 nM.
As to `N#Cc1ccc2ccc(Oc3ccc(F)cc3OCCn3ccc(=O)[nH]c3=O)cc2c1`, the EC50 in data set [1] is 26 nM. For the same compound, the CC50 in data set [2] is greater than 100000 nM.
The matching figures for `Cc1cc(Oc2ccc(F)cc2OCCn2ccc(=O)[nH]c2=O)c(F)c2cc(C#N)ccc12`: 58 nM and 45000 nM.
The matching figures for `Cc1c(Oc2ccccc2OCCn2ccc(=O)[nH]c2=O)c(C)c2cc(C#N)ccc2c1C`: 580 nM and greater than 100000 nM.
The matching figures for `Cc1c(Oc2ccc(Cl)cc2OCCn2ccc(=O)[nH]c2=O)cc(F)c2ccc(C#N)cc12`: 18 nM and 6000 nM.
Take `Cc1c(Oc2ccccc2OCCn2ccc(=O)[nH]c2=O)cc(Cl)c2ccc(C#N)cc12`: the EC50 in data set [1] was determined as 6.2 nM. Also, the CC50 in data set [2] was greater than 100000 nM. For the same compound, the thermodynamic solubility in data set [3] turned out to be 20.6 µg/mL (≈ 46 µM).
Consider `N#Cc1ccc2c(F)cc(Oc3ccc(F)cc3OCCn3ccc(=O)[nH]c3=O)c(Cl)c2c1`, for which the EC50 in data set [1] is 7 nM. The cytotoxic concentration (CC50) in data set [2] turned out to be 28000 nM.
The matching figures for `Cc1cc(Oc2ccccc2OCCn2ccc(=O)[nH]c2=O)c(Cl)c2cc(C#N)ccc12`: 5 nM and greater than 100000 nM.
The matching figures for `N#Cc1ccc2c(F)cc(Oc3ccccc3OCCn3ccc(=O)[nH]c3=O)c(Cl)c2c1`: 5 nM and greater than 100000 nM.
`CCc1cc(Oc2ccccc2OCCn2ccc(=O)[nH]c2=O)c(C)c2cc(C#N)ccc12`: the EC50 in data set [1] is 6 nM. The CC50 in data set [2] came to 12000 nM.
As to `Cc1cc(Oc2ccc(F)cc2OCCn2ccc(=O)[nH]c2=O)c(C)c2cc(C#N)ccc12`, the EC50 in data set [1] amounted to 1.9 nM. The CC50 in data set [2] is greater than 100000 nM.
For the compound `CCOc1cc(Oc2ccccc2OCCn2ccc(=O)[nH]c2=O)c(C)c2cc(C#N)ccc12`, the EC50 in data set [1] came out at 10 nM. In addition, in data set [2], the CC50 was greater than 100000 nM.
Regarding `N#Cc1ccc2cc(Oc3ccccc3OCCn3ccc(=O)[nH]c3=O)ccc2c1`, the EC50 in data set [1] worked out at 1300 nM. Besides, in data set [2], the CC50 was 9000 nM.
Turning to `Cc1c(Oc2ccccc2OCCn2ccc(=O)[nH]c2=O)cc(F)c2ccc(C#N)cc12`, the EC50 in data set [1] stood at 7.8 nM. In data set [2], the CC50 was greater than 100000 nM. Besides, the solubility (thermodynamic) in data set [3] came to 28.2 µg/mL (≈ 65.4 µM).
On to `COc1cc(Oc2ccccc2OCCn2ccc(=O)[nH]c2=O)c(C)c2cc(C#N)ccc12`, for which, in data set [1], the EC50 was found to be 17 nM. In addition, the CC50 in data set [2] was greater than 100000 nM.
For `Cc1cc(Oc2ccccc2OCCn2ccc(=O)[nH]c2=O)c(C)c2cc(C#N)ccc12`, the EC50 in data set [1] was 3.5 nM. Moreover, in data set [2], the CC50 was greater than 100000 nM.
The matching figures for `Cc1cc(Oc2ccccc2OCCn2ccc(=O)[nH]c2=O)cc2cc(C#N)ccc12`: 4.9 nM and 6000 nM.
The matching figures for `COCc1cc(Oc2ccccc2OCCn2ccc(=O)[nH]c2=O)c(C)c2cc(C#N)ccc12`: 15 nM and 16000 nM.
The matching figures for `CCCc1cc(Oc2ccccc2OCCn2ccc(=O)[nH]c2=O)c(C)c2cc(C#N)ccc12`: 21 nM and 15000 nM.
With `N#Cc1ccc2ccc(Oc3ccccc3OCCn3ccc(=O)[nH]c3=O)cc2c1`, in data set [1], the EC50 stood at 22 nM. Moreover, in data set [2], the CC50 came to 15000 nM.
The matching figures for `Cc1c(Oc2ccccc2OCCn2ccc(=O)[nH]c2=O)cc(CC2CC2)c2ccc(C#N)cc12`: 18 nM and 13000 nM.
